Reference: ChEMBL document CHEMBL1817574, “Development of novel conformation-constrained cytotoxic derivatives of cheliensisin A by embedment of small heterocycles” (Eur J Med Chem, 2011)

Tests used:
SMMC-7721 = assay: Cytotoxicity against human SMMC7721 cells after 48 hrs by MTT assay; type: functional, cell-based; settings: SMMC-7721, 48 h
HL-60 [1] = assay: Cytotoxicity against human HL60 cells after 48 hrs by MTT assay; type: functional, cell-based; settings: HL-60, 48 h
Summary of the method: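 Log-phase HL-60 cells were seeded at 1.25 × 10⁵ cells/mL and treated in four replicates across various concentrations for 48 h. MTT (5 mg/mL solution) was then added and incubated a further 4 h. The wells were then solubilised with 10% SDS–5% isobutanol–0.012 mol/L HCl before the colorimetric read-out.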

PANC-1 = assay: Cytotoxicity against human PANC1 cells after 48 hrs by MTT assay; type: functional, cell-based; settings: PANC-1, 48 h
SK-BR-3 = assay: Cytotoxicity against human SKBR3 cells after 48 hrs by MTT assay; type: functional, cell-based; settings: SK-BR-3, 48 h
A549 = assay: Cytotoxicity against human A549 cells after 48 hrs by MTT assay; type: functional, cell-based; settings: A549, 48 h
[2] = Chemical stability of the compound in 0.1 M phosphate buffer at pH 7.0 at 0.1 mg/mL after 12 hrs by HPLC analysis; type: physicochemical; settings: pH 7, 12 h
HL-60 [3] = assay: Ratio IC50 for cheliensisin A to compound for human HL60 cells after 48 hrs by MTT assay; type: functional

Molecule `CC(=O)O[C@H]1C=CC(=O)O[C@@H]1[C@H]1N=C(c2ccccc2)O[C@@H]1c1ccccc1` has an IC50 (SMMC-7721) of over 40 µM, an IC50 (HL-60 [1]) of over 40 µM and an IC50 (PANC-1) of over 40 µM. The IC50 (SK-BR-3) was over 40 µM and the IC50 (A549) was over 40 µM.

For `CC(=O)O[C@H]1C=CC(=O)O[C@@H]1[C@@H]1N=C(c2ccccc2)O[C@@H]1c1ccccc1`, the IC50 (SMMC-7721) was 17.7 µM, the IC50 (HL-60 [1]) was 4.3 µM and the IC50 (PANC-1) was 12.8 µM. For the same molecule, the IC50 (SK-BR-3) was 3.65 µM and the IC50 (A549) was 18.3 µM.

Work on `CC(=O)O[C@H]1C=CC(=O)O[C@@H]1[C@H]1N=C(Cc2ccccc2)O[C@@H]1c1ccccc1` yielded an IC50 (SMMC-7721) of over 40 µM, an IC50 (HL-60 [1]) of 17.8 µM and an IC50 (PANC-1) of over 40 µM. The IC50 (SK-BR-3) was 35.2 µM and the IC50 (A549) was over 40 µM.

For `C/C=C/C1=N[C@@H]([C@H]2OC(=O)C=C[C@@H]2OC(C)=O)[C@@H](c2ccccc2)O1`, the IC50 (SMMC-7721) was 14.5 µM, the IC50 (HL-60 [1]) was 1.26 µM and the IC50 (PANC-1) was 3.87 µM. The IC50 (SK-BR-3) was 2.22 µM and the IC50 (A549) was 30.7 µM.

In the case of `C/C=C\C1=N[C@H]([C@H]2OC(=O)C=C[C@@H]2OC(C)=O)[C@@H](c2ccccc2)O1`, the IC50 (SMMC-7721) is reported as 27 µM, the IC50 (HL-60 [1]) is reported as 4.59 µM and the IC50 (PANC-1) is reported as 23 µM. It also gave an IC50 (SK-BR-3) of over 40 µM and an IC50 (A549) of over 40 µM.

Molecule `C/C=C/C1=N[C@H]([C@H]2OC(=O)C=C[C@@H]2OC(C)=O)[C@@H](c2ccccc2)O1` has an IC50 (SMMC-7721) of over 40 µM, an IC50 (HL-60 [1]) of 6.93 µM and an IC50 (PANC-1) of 24.4 µM. For the same molecule, the IC50 (SK-BR-3) was 18 µM and the IC50 (A549) was over 40 µM.

In the case of `CC(=O)O[C@H]1C=CC(=O)O[C@@H]1[C@@H]1N=C(/C=C/c2ccccc2)O[C@@H]1c1ccccc1`, the Stability [2] is reported as “Stable”, the IC50 (SMMC-7721) is reported as 21 µM and the IC50 (HL-60 [1]) is reported as 0.48 µM. The IC50 (PANC-1) was 4.1 µM, the IC50 (SK-BR-3) was 4.03 µM and the “Ratio IC50” value (HL-60 [3]) was 4. The IC50 (A549) was 18.9 µM.

With `CC(=O)O[C@H]1C=CC(=O)O[C@@H]1[C@H]1N=C(/C=C/c2ccccc2)O[C@@H]1c1ccccc1` the IC50 (SMMC-7721) was 24 µM, the IC50 (HL-60 [1]) was 4.05 µM and the IC50 (PANC-1) was 21.1 µM. For the same molecule, the IC50 (SK-BR-3) was 23.1 µM and the IC50 (A549) was 21.9 µM.

In the case of `CC(=O)O[C@H]1C=CC(=O)O[C@@H]1[C@H]1N=C(C)O[C@@H]1c1ccccc1`, the IC50 (SMMC-7721) is reported as 16.3 µM, the IC50 (HL-60 [1]) is reported as 2.52 µM and the IC50 (PANC-1) is reported as 16.6 µM. The IC50 (SK-BR-3) was 7.26 µM and the IC50 (A549) was over 40 µM.

`CC(=O)O[C@H]1C=CC(=O)O[C@@H]1[C@H]1N=C(C(=O)c2ccccc2)O[C@@H]1c1ccccc1` showed an IC50 (SMMC-7721) of over 40 µM, an IC50 (HL-60 [1]) of over 40 µM and an IC50 (PANC-1) of over 40 µM. The IC50 (SK-BR-3) was over 40 µM and the IC50 (A549) was over 40 µM.

With `CC(=O)O[C@H]1C=CC(=O)O[C@@H]1c1nc(/C=C/c2ccccc2)oc1-c1ccccc1` the Stability [2] was “Stable”, the IC50 (SMMC-7721) was 24.6 µM and the IC50 (HL-60 [1]) was 5.89 µM. It also gave an IC50 (PANC-1) of 7.22 µM, an IC50 (SK-BR-3) of 7.36 µM and an IC50 (A549) of 24.8 µM.

In the case of `C/C=C\c1nc([C@H]2OC(=O)C=C[C@@H]2OC(C)=O)c(-c2ccccc2)o1`, the IC50 (SMMC-7721) is reported as over 40 µM, the IC50 (HL-60 [1]) is reported as over 40 µM and the IC50 (PANC-1) is reported as over 40 µM. It also gave an IC50 (SK-BR-3) of over 40 µM and an IC50 (A549) of over 40 µM.

Molecule `CC(=O)O[C@H]1C=CC(=O)O[C@@H]1c1nc(-c2ccccc2)oc1-c1ccccc1` has an IC50 (SMMC-7721) of 15.7 µM, an IC50 (HL-60 [1]) of 2.59 µM and an IC50 (PANC-1) of 13.9 µM. The IC50 (SK-BR-3) was 12 µM and the IC50 (A549) was 14.7 µM.

For `CC(=O)O[C@H]1C=CC(=O)O[C@@H]1[C@H](NC(=O)c1ccccc1)[C@H](O)c1ccccc1`, the IC50 (SMMC-7721) was over 40 µM, the IC50 (HL-60 [1]) was over 40 µM and the IC50 (PANC-1) was over 40 µM. The IC50 (SK-BR-3) was over 40 µM and the IC50 (A549) was over 40 µM.

Work on `CC(=O)O[C@H]1C=CC(=O)O[C@@H]1[C@@H](NC(=O)Cc1ccccc1)[C@H](O)c1ccccc1` yielded an IC50 (SMMC-7721) of over 40 µM, an IC50 (HL-60 [1]) of 5.19 µM and an IC50 (PANC-1) of over 40 µM. It also gave an IC50 (SK-BR-3) of 38.8 µM and an IC50 (A549) of over 40 µM.

In the case of `CC(=O)O[C@H]1C=CC(=O)O[C@@H]1[C@@H](NC(=O)/C=C/c1ccccc1)[C@H](O)c1ccccc1`, the IC50 (SMMC-7721) is reported as over 40 µM, the IC50 (HL-60 [1]) is reported as over 40 µM and the IC50 (PANC-1) is reported as over 40 µM. For the same molecule, the IC50 (SK-BR-3) was over 40 µM and the IC50 (A549) was over 40 µM.

For `CC(=O)O[C@H]1C=CC(=O)O[C@@H]1/C=C/c1ccccc1`, the Stability [2] was “Stable”, the IC50 (SMMC-7721) was 29 µM and the IC50 (HL-60 [1]) was 2.68 µM. For the same molecule, the IC50 (PANC-1) was 7.95 µM, the IC50 (SK-BR-3) was 4.63 µM and the IC50 (A549) was 38.8 µM.

Work on `CC(=O)O[C@H]1C=CC(=O)O[C@@H]1[C@@H](O)[C@@H](Nc1ccccc1)c1ccccc1` yielded an IC50 (SMMC-7721) of over 40 µM, an IC50 (HL-60 [1]) of over 40 µM and an IC50 (PANC-1) of over 40 µM. For the same molecule, the IC50 (SK-BR-3) was over 40 µM and the IC50 (A549) was over 40 µM.

`CC(=O)O[C@H]1C=CC(=O)O[C@@H]1[C@@H](O)[C@H](O)c1ccccc1` gave an IC50 (SMMC-7721) of over 40 µM, an IC50 (HL-60 [1]) of over 40 µM and an IC50 (PANC-1) of over 40 µM. It also gave an IC50 (SK-BR-3) of over 40 µM and an IC50 (A549) of over 40 µM.

`CC(=O)O[C@H]1C=CC(=O)O[C@H]1[C@H]1OC(C)(C)O[C@@H]1c1ccccc1` gave an IC50 (SMMC-7721) of over 40 µM, an IC50 (HL-60 [1]) of over 40 µM and an IC50 (PANC-1) of over 40 µM. The IC50 (SK-BR-3) was over 40 µM and the IC50 (A549) was over 40 µM.

For `CC(=O)O[C@H]1C=CC(=O)O[C@H]1[C@H]1OC(=O)O[C@@H]1c1ccccc1`, the IC50 (SMMC-7721) was over 40 µM, the IC50 (HL-60 [1]) was over 40 µM and the IC50 (PANC-1) was over 40 µM. It also gave an IC50 (SK-BR-3) of over 40 µM and an IC50 (A549) of over 40 µM.

In the case of `CC(=O)O[C@H]1C=CC(=O)O[C@H]1[C@H]1O[C@@H]1c1ccccc1` [CHELIENSISIN A], the Stability [2] is reported as “Stable”, the IC50 (SMMC-7721) is reported as 4.7 µM and the IC50 (HL-60 [1]) is reported as 1.97 µM. The IC50 (PANC-1) was 25.7 µM, the IC50 (SK-BR-3) was 20.3 µM and the IC50 (A549) was 5.99 µM.
